From ChEMBL document CHEMBL4819122, “Novel 4-(piperazin-1-yl)quinolin-2(1H)-one bearing thiazoles with antiproliferative activity through VEGFR-2-TK inhibition” (Bioorg Med Chem, 2021)
Active and inactive are the calls of the source. The rule behind the calls is not given here.

What was measured:
[1] = system: SN12C; test: Cytotoxicity against human SN12C assessed as growth inhibition at 10 uM by NCI protocol relative to control; format: functional; details: read-out: GI
Procedure, shortened: (§1)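 Run by the NCI under its standard protocol: one dose of 10 μM against a sixty-line panel from nine human tumour tissues. Result given as percent growth inhibition of treated cells relative to untreated cells.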

[2] = system: TK-10; test: Cytotoxicity against human TK-10 assessed as growth inhibition at 10 uM by NCI protocol relative to control; format: functional; details: read-out: GI; procedure, shortened: as §1
[3] = system: SNB-75; test: Cytotoxicity against human SNB-75 assessed as growth inhibition at 10 uM by NCI protocol relative to control; format: functional; details: read-out: GI; procedure, shortened: as §1
[4] = system: HCT-15; test: Cytotoxicity against human HCT-15 assessed as growth inhibition at 10 uM by NCI protocol relative to control; format: functional; details: read-out: GI
Procedure, shortened: (§2)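 Run by NCI as a single-dose screen at 10 μM across the sixty-cell-line panel, which covers nine human tumour tissue types. The read-out is percent growth inhibition of treated cells relative to untreated cells.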

[5] = system: NCI-H226; test: Cytotoxicity against human NCI-H226 assessed as growth inhibition at 10 uM by NCI protocol relative to control; format: functional; details: read-out: GI; procedure, shortened: as §2
[6] = system: A498; test: Cytotoxicity against human A498 assessed as growth inhibition at 10 uM by NCI protocol relative to control; format: functional; details: read-out: GI; procedure, shortened: as §2
[7] = system: RXF 393; test: Cytotoxicity against human RXF 393 assessed as growth inhibition at 10 uM by NCI protocol relative to control; format: functional; details: read-out: GI; procedure, shortened: as §2
[8] = system: SK-MEL-2; test: Cytotoxicity against human SK-MEL-2 assessed as growth inhibition at 10 uM by NCI protocol relative to control; format: functional; details: read-out: GI; procedure, shortened: as §2
[9] = system: MDA-MB-468; test: Cytotoxicity against human MDA-MB-468 assessed as growth inhibition at 10 uM by NCI protocol relative to control; format: functional; details: read-out: GI; procedure, shortened: as §2
[10] = system: SF-268; test: Cytotoxicity against human SF-268 assessed as growth inhibition at 10 uM by NCI protocol relative to control; format: functional; details: read-out: GI; procedure, shortened: as §2
[11] = system: HOP-92; test: Cytotoxicity against human HOP-92 assessed as growth inhibition at 10 uM by NCI protocol relative to control; format: functional; procedure, shortened: as §2
[12] = system: SK-MEL-28; test: Cytotoxicity against human SK-MEL-28 assessed as growth inhibition at 10 uM by NCI protocol relative to control; format: functional; details: read-out: GI; procedure, shortened: as §2
[13] = system: COLO 205; test: Cytotoxicity against human COLO 205 assessed as growth inhibition at 10 uM by NCI protocol relative to control; format: functional; details: read-out: GI; procedure, shortened: as §2
[14] = system: NCI-H522; test: Cytotoxicity against human NCI-H522 assessed as growth inhibition at 10 uM by NCI protocol relative to control; format: functional; details: read-out: GI; procedure, shortened: as §2
[15] = system: SK-MEL-5; test: Cytotoxicity against human SK-MEL-5 assessed as growth inhibition at 10 uM by NCI protocol relative to control; format: functional; details: read-out: GI; procedure, shortened: as §2
[16] = system: IGROV-1; test: Cytotoxicity against human IGROVI assessed as growth inhibition at 10 uM by NCI protocol relative to control; format: functional; details: read-out: GI; procedure, shortened: as §2
[17] = system: SF-295; test: Cytotoxicity against human SF-295 assessed as growth inhibition at 10 uM by NCI protocol relative to control; format: functional; details: read-out: GI; procedure, shortened: as §2
[18] = system: DU-145; test: Cytotoxicity against human DU-145 assessed as growth inhibition at 10 uM by NCI protocol relative to control; format: functional; details: read-out: GI; procedure, shortened: as §2
[19] = system: BT-549; test: Cytotoxicity against human BT-549 assessed as growth inhibition at 10 uM by NCI protocol relative to control; format: functional; details: read-out: GI; procedure, shortened: as §2
[20] = system: 786-0; test: Cytotoxicity against human 786-0 assessed as growth inhibition at 10 uM by NCI protocol relative to control; format: functional; details: read-out: GI; procedure, shortened: as §2
[21] = system: SR; test: Cytotoxicity against human SR assessed as growth inhibition at 10 uM by NCI protocol relative to control; format: functional; details: read-out: GI; procedure, shortened: as §1
[22] = system: U-251; test: Cytotoxicity against human U251 assessed as growth inhibition at 10 uM by NCI protocol relative to control; format: functional; details: read-out: GI; procedure, shortened: as §1
[23] = system: HT-29; test: Cytotoxicity against human HT29 assessed as growth inhibition at 10 uM by NCI protocol relative to control; format: functional; details: read-out: GI; procedure, shortened: as §2
[24] = system: NCI-H322M; test: Cytotoxicity against human NCI-H322M assessed as growth inhibition at 10 uM by NCI protocol relative to control; format: functional; details: read-out: GI; procedure, shortened: as §2
[25] = system: SK-OV-3; test: Cytotoxicity against human SK-OV-3 assessed as growth inhibition at 10 uM by NCI protocol relative to control; format: functional; details: read-out: GI; procedure, shortened: as §2
[26] = system: T47D; test: Cytotoxicity against human T47D cells assessed as reduction in cell viability after 3 hrs by MTT assay
[27] = system: HL-60; test: Cytotoxicity against human HL60 assessed as growth inhibition at 10 uM by NCI protocol relative to control; format: functional; details: read-out: GI; procedure, shortened: as §2
[28] = system: UACC-257; test: Cytotoxicity against human UACC-257 assessed as growth inhibition at 10 uM by NCI protocol relative to control; format: functional; details: read-out: GI; procedure, shortened: as §1
[29] = system: A549; test: Cytotoxicity against human A549 assessed as growth inhibition at 10 uM by NCI protocol relative to control; format: functional; details: read-out: GI; procedure, shortened: as §2
[30] = system: T47D; test: Cytotoxicity against human T-47D assessed as growth inhibition at 10 uM by NCI protocol relative to control; format: functional; details: read-out: GI; procedure, shortened: as §1
[31] = system: NCI-H460; test: Cytotoxicity against human NCI-H460 assessed as growth inhibition at 10 uM by NCI protocol relative to control; format: functional; details: read-out: GI; procedure, shortened: as §2
[32] = system: EKVX; test: Cytotoxicity against human EKVX assessed as growth inhibition at 10 uM by NCI protocol relative to control; format: functional; details: read-out: GI; procedure, shortened: as §2
[33] = system: NCI-H23; test: Cytotoxicity against human NCI-H23 assessed as growth inhibition at 10 uM by NCI protocol relative to control; format: functional; details: read-out: GI; procedure, shortened: as §2
[34] = system: OVCAR-3; test: Cytotoxicity against human OVCAR-3 assessed as growth inhibition at 10 uM by NCI protocol relative to control; format: functional; details: read-out: GI; procedure, shortened: as §2
[35] = system: UO-31; test: Cytotoxicity against human UO31 assessed as growth inhibition at 10 uM by NCI protocol relative to control; format: functional; details: read-out: GI; procedure, shortened: as §1
[36] = system: NCI/ADR-RES; test: Cytotoxicity against human NCl/ADR-RES assessed as growth inhibition at 10 uM by NCI protocol relative to control; format: functional; details: read-out: GI; procedure, shortened: as §2
[37] = system: CAKI-1; test: Cytotoxicity against human Caki1 assessed as growth inhibition at 10 uM by NCI protocol relative to control; format: functional; details: read-out: GI; procedure, shortened: as §2
[38] = system: M14; test: Cytotoxicity against human M14 assessed as growth inhibition at 10 uM by NCI protocol relative to control; format: functional; details: read-out: GI; procedure, shortened: as §2
[39] = system: KM12; test: Cytotoxicity against human KM12 assessed as growth inhibition at 10 uM by NCI protocol relative to control; format: functional; details: read-out: GI; procedure, shortened: as §2
[40] = system: LOX IMVI; test: Cytotoxicity against human LOX IMVI assessed as growth inhibition at 10 uM by NCI protocol relative to control; format: functional; details: read-out: GI; procedure, shortened: as §2
[41] = system: Malme-3M; test: Cytotoxicity against human MALME-3M assessed as growth inhibition at 10 uM by NCI protocol relative to control; format: functional; details: read-out: GI; procedure, shortened: as §2
[42] = system: PC-3; test: Cytotoxicity against human PC3 assessed as growth inhibition at 10 uM by NCI protocol relative to control; format: functional; details: read-out: GI; procedure, shortened: as §2
[43] = system: K562; test: Cytotoxicity against human K-562 assessed as growth inhibition at 10 uM by NCI protocol relative to control; format: functional; details: read-out: GI; procedure, shortened: as §2

Work on `O=C(CN1CCN(c2cc(=O)n(-c3ccccc3)c3ccccc23)CC1)Nc1nc(-c2ccc(Cl)cc2)cs1` yielded an inhibition of growth at 10 µM [1] of 25.9%, an inhibition of growth at 10 µM [2] of 37.6% and an inhibition of growth at 10 µM [3] of 32.5%. For the same compound, the inhibition of growth at 10 µM [4] was 60.3%, the inhibition of growth at 10 µM [5] was 52.6% and the inhibition of growth at 10 µM [6] was 59.2%. For the same compound, the inhibition of growth at 10 µM [7] was 33%, the inhibition of growth at 10 µM [8] was 24.4% and the inhibition of growth at 10 µM [9] was 90.4%. The inhibition of growth at 10 µM [10] was 45.5%, the “growth inhibition (GI)” value [11] was “inactive” and the inhibition of growth at 10 µM [12] was 30.8%. For the same compound, the inhibition of growth at 10 µM [13] was 42.7%, the inhibition of growth at 10 µM [14] was 43.7% and the inhibition of growth at 10 µM [15] was 94.9%. It also gave an inhibition of growth at 10 µM [16] of 34.5%, an inhibition of growth at 10 µM [17] of 37.4% and an inhibition of growth at 10 µM [18] of 38.4%. It also gave an inhibition of growth at 10 µM [19] of 53.5%, an inhibition of growth at 10 µM [20] of 32.4% and an inhibition of growth at 10 µM [21] of 43.2%. For the same compound, the inhibition of growth at 10 µM [22] was 36.2%, the inhibition of growth at 10 µM [23] was 36.2% and the inhibition of growth at 10 µM [24] was 10.9%. The inhibition of growth at 10 µM [25] was 28.6%, the IC50 [26] was 30.2 µM and the inhibition of growth at 10 µM [27] was 73.8%. It also gave an inhibition of growth at 10 µM [28] of 72%, an inhibition of growth at 10 µM [29] of 47.4% and an inhibition of growth at 10 µM [30] of 75.7%. For the same compound, the inhibition of growth at 10 µM [31] was 45.2%, the inhibition of growth at 10 µM [32] was 57.3% and the inhibition of growth at 10 µM [33] was 50.2%. The inhibition of growth at 10 µM [34] was 32.9%, the inhibition of growth at 10 µM [35] was 70.5% and the inhibition of growth at 10 µM [36] was 45.1%. For the same compound, the inhibition of growth at 10 µM [37] was 50.4%, the inhibition of growth at 10 µM [38] was 50.2% and the inhibition of growth at 10 µM [39] was 35.3%. It also gave an inhibition of growth at 10 µM [40] of 41.6%, an inhibition of growth at 10 µM [41] of 44.9% and an inhibition of growth at 10 µM [42] of 65%. For the same compound, the inhibition of growth at 10 µM [43] was 75.8%.
